High-throughput results (PubChem)
In the library only some 4.6% were active in any assay of this set; here they are far more common.
CHO parental Ca: counter-screen: ATP calcium response change in parental CHO cells; parental CHO-K1, ATP-induced calcium, Fluo-8 fluorescence; inhibition, % at 5.6 µM; 330,000 tested, 0.63% active; AID 463079;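 active = inhibition above that plate's mean sample inhibition plus 3 SD, cut at about 26% in these data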;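 also: 0% = ATP-challenged DMSO wells and 100% = DMSO wells without ATP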
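Assay system – parental CHO cells · Reagent – ATP stimulus · Detection – intracellular calcium via Fluo-8 no-wash fluorescent dye · Evaluation – percent inhibition of ATP-evoked calcium rise, normalized to controls · Controls – ATP wells versus no-ATP DMSO wells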
TAAR1 antagonist: human TAAR1 antagonism; CHO RD-HGA16 TAAR1, Fluo-8 calcium fluorescence, antagonist; inhibition, % at 3 µM; AID 624466; 360,000 tested, 1.5% active; Q96RJ0;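 active = inhibition above a per-plate cutoff, the mean inhibition of test compounds on that plate plus 3 SD, cut at about 49% in these data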;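 also: 0% = DMSO plus EC80 beta-PEA response and 100% = DMSO alone without agonist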
Target sequence (Q96RJ0 whole entry, looked up): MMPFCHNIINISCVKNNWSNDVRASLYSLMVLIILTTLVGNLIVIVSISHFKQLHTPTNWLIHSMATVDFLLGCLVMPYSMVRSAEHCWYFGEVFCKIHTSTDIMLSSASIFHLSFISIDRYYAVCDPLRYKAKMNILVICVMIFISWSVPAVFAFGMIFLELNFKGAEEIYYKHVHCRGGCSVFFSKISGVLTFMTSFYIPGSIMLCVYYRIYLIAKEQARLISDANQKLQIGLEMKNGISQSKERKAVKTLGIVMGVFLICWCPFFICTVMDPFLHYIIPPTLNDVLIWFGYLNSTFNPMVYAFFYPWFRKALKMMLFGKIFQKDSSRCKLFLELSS
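Test system: RD-HGA16 CHO cells with stable hTAAR1 and Gα16 / Probe or stimulus: EC80 β-phenethylamine stimulus / Times: seeding 17-24 h prior, 75-min 37 °C, 30-min RT dye loading / Detection: Fluo-8 calcium-sensitive fluorescence / Read-out basis: % inhibition scaled between DMSO and EC80 PEA controls / Repeats: singlicate, one well per test compound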
TAAR1 agonist: human TAAR1 agonism | CHO RD-HGA16 TAAR1, Fluo-8 calcium fluorescence; vehicle wells 0%, saturating PEA agonist 100% | 360,000 tested, 0.99% active | AID 624467 | Q96RJ0 | activation, % at 3 µM;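 active = activation above the mean activation of all test compounds in the run plus 3 SD, cut at about 38% in these data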
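Assay system: CHO-derived RD-HGA16 cells with stable Gα16 and human TAAR1; timing: 17-24 h seeding, 75 min 37 °C dye, 30 min RT; read-out: % activation from peak over basal fluorescence ratio, DMSO-to-PEA scaled; measured by: kinetic Fluo-8 calcium fluorescence; benchmarks: low control DMSO, high control PEA (EC100); doses: 3 µM single concentration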
GPR7 antag: blocks human GPR7 receptor signaling | P48145 | GPR7-expressing cells, fluorescence antagonist assay | inhibition, % at 4.4 µM | 290,000 tested, 1.1% active; in the data active = inhibition above about 16%, passing the limit was not always enough;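 also: cells stimulated with the agonist NPW; 0% = agonist with vehicle and 100% = vehicle without agonist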
Target sequence (P48145 whole entry, looked up): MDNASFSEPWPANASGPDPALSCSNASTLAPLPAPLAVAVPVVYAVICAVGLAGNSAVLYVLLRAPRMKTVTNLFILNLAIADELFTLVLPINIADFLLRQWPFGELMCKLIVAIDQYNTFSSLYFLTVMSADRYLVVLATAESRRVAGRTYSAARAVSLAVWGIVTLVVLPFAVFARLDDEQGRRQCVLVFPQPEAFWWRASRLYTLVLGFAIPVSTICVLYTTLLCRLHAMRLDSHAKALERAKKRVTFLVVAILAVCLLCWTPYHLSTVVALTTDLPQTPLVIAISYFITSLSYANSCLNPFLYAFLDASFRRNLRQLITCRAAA
OX1R antag-1: OX1R (human) antagonism; OX1R-expressing cells, FRET antagonist read-out; inhibition, % at 6.6 µM; 330,000 tested, 1.8% active; AID 485270; in the data active = inhibition mostly above about 38%, no sharp cut-off; inactive = mostly below about 40%;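 also: 0% = agonist challenge alone and 100% = reference antagonist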
OX1R antag-2: blocks the human orexin 1 receptor. CHO/OX1R cells, Fluo-8 calcium fluorescence, orexin A. inhibition, % at 5 µM. 330,000 tested, 0.43% active. AID 434989;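 active = inhibition above its plate's threshold, mean inhibition of all tested compounds on the plate plus 3 SD, cut at about 37% in these data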;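 also: 0% = orexin A challenge wells and 100% = SB-334867-A antagonist wells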
An asterisk follows results filed as active.

`O=C(Cn1cnc2cc([N+](=O)[O-])ccc2c1=O)NC1CCS(=O)(=O)C1` (centres undefined) gave CHO parental Ca -1, TAAR1 antagonist 11, TAAR1 agonist 7, GPR7 antag -8, OX1R antag-1 63* and OX1R antag-2 -18.
Screening Cc1ccc2nc(-c3ccc(NC(=S)NC4CC(C)(C)NC(C)(C)C4)cc3)sc2c1 returned CHO parental Ca 9, TAAR1 antagonist 32, TAAR1 agonist 10, GPR7 antag 52*, OX1R antag-1 9 and OX1R antag-2 11.
`O=C1c2ccccc2[C@@H]2C[C@@H](O)[C@H](Nc3cccc4ccccc34)CCN12` gave CHO parental Ca -12, TAAR1 antagonist 2, TAAR1 agonist 1, OX1R antag-1 42* and OX1R antag-2 5.
For O=C(COc1ccc(C(=O)c2ccccc2)cc1)Nc1cccnc1 the results were CHO parental Ca 52*, TAAR1 antagonist 28, TAAR1 agonist 5, GPR7 antag 11, OX1R antag-1 18 and OX1R antag-2 8.
`COCCn1c(SCC(=O)N2CCCCC2)nc2c(c1=O)SC(C)C2` (centres undefined) gave CHO parental Ca 100*, TAAR1 antagonist 7, TAAR1 agonist -1, GPR7 antag -2, OX1R antag-1 15 and OX1R antag-2 -21.
c1ccc(C[C@H]2CNCCN2CCc2cccc3ccccc23)cc1 was read as CHO parental Ca 0, TAAR1 antagonist 11, TAAR1 agonist 19, OX1R antag-1 10 and OX1R antag-2 -9.
For Cc1cccc(OCCn2nc(C(=O)O)c3ccccc3c2=O)c1 the results were CHO parental Ca -17, TAAR1 antagonist 10, TAAR1 agonist 16, GPR7 antag -9, OX1R antag-1 31 and OX1R antag-2 -24.
For Cn1ccnc1C(=O)c1ccc(NN)c([N+](=O)[O-])c1 the results were CHO parental Ca -16, TAAR1 antagonist 1, TAAR1 agonist -1, GPR7 antag -16, OX1R antag-1 53* and OX1R antag-2 -36.
O=C(O)/C=C/C(=O)NCc1ccccc1 was read as CHO parental Ca 2, TAAR1 antagonist 0, TAAR1 agonist 12, GPR7 antag -11, OX1R antag-1 15 and OX1R antag-2 -1.
`CSc1ccccc1CNC(=O)C1(C)CCCN1CC(C)C` (centres undefined) gave TAAR1 antagonist -22 and TAAR1 agonist 1.
Screening Cc1ccc2cccc(NC(=S)NC(=O)c3ccn(C)n3)c2n1 returned CHO parental Ca -42, TAAR1 antagonist 11, TAAR1 agonist 1, GPR7 antag -8, OX1R antag-1 65* and OX1R antag-2 0.
COc1ccc(/C=N/NC(=O)c2ccc(NC(=O)c3cccc([N+](=O)[O-])c3)cc2)c(OC)c1 was read as CHO parental Ca -11, TAAR1 antagonist 31, TAAR1 agonist 10, GPR7 antag 0, OX1R antag-1 44 and OX1R antag-2 -29.
For CCOC(=O)CC1c2nc3ccccc3cc2CN1C(=O)OCC (centres undefined) the results were TAAR1 antagonist 6 and TAAR1 agonist 0.
For C=CC[n+]1c(/C=C2\C=Cc3cc(C)ccc3N2CC)ccc2ccccc21 the results were CHO parental Ca 56*, TAAR1 antagonist 37, TAAR1 agonist 14, GPR7 antag 35*, OX1R antag-1 114* and OX1R antag-2 69*.
`COC(=O)c1cc2c(c3c4cc(OC)ccc4n(C(=O)c4ccccc4)c13)C(=O)N(C1CCCCC1)C2` gave TAAR1 antagonist 22 and TAAR1 agonist 1.
For Cn1c(=O)c2c(ncn2CC(=O)OCC(=O)c2ccc(Br)cc2)n(C)c1=O the results were TAAR1 antagonist -27 and TAAR1 agonist -1.
Cc1c(NC(=O)CN2C(=O)c3cccc4cccc2c34)c(=O)n(-c2ccccc2)n1C was read as CHO parental Ca -7, TAAR1 antagonist -13, TAAR1 agonist 6, GPR7 antag -1, OX1R antag-1 76* and OX1R antag-2 -13.
For Cc1ccc2oc3c(SCc4nc5ccccc5[nH]4)nc(C)nc3c2c1 the results were CHO parental Ca -24, TAAR1 antagonist 46, TAAR1 agonist 3, OX1R antag-1 58* and OX1R antag-2 -9.
For O=C(CCc1ccccc1)NC(NC(=S)Nc1ccc(Cl)cc1)C(Cl)(Cl)Cl (centres undefined) the results were CHO parental Ca 41*, TAAR1 antagonist 2, TAAR1 agonist 17, GPR7 antag -6, OX1R antag-1 66 and OX1R antag-2 33.
Screening CCOC(=O)CC1C(=O)NCCN1C(=O)c1ccc(F)cc1F (centres undefined) returned CHO parental Ca -5, TAAR1 antagonist -7, TAAR1 agonist 14, GPR7 antag -4, OX1R antag-1 6 and OX1R antag-2 -16.
O=C(COc1ccccc1/C=C1\SC(=S)NC1=O)Nc1ccc(F)cc1 was read as CHO parental Ca 11, TAAR1 antagonist 41, TAAR1 agonist -1, OX1R antag-1 57* and OX1R antag-2 17.
`COC(=O)C1=C(C)N(Cc2ccc(C(F)(F)F)cc2)C(=NCc2ccccc2C(F)(F)F)NC1c1ccc(C(F)(F)F)cc1` (centres undefined) gave TAAR1 antagonist -13 and TAAR1 agonist 2.
For N#CCc1nc2ccc(S(=O)(=O)N3CCOCC3)cc2s1 the results were CHO parental Ca 35*, TAAR1 antagonist -1, TAAR1 agonist 6, GPR7 antag 5, OX1R antag-1 6 and OX1R antag-2 41*.
CCn1cc([N+](=O)[O-])c(C(=O)N2N=C(c3ccc(Cl)c(Cl)c3)CC2c2ccccc2O)n1 (centres undefined) was read as CHO parental Ca 44*, TAAR1 antagonist 23, TAAR1 agonist 10, GPR7 antag -3, OX1R antag-1 18 and OX1R antag-2 73*.
`CCCc1nc2c(C)cc(Br)cn2c1Cc1ccc(OC)cc1C` gave TAAR1 antagonist -24 and TAAR1 agonist 1.
Screening C#Cc1cccc(Nc2nc(NCc3ccccc3OC)nc3ccsc23)c1 returned TAAR1 antagonist 52* and TAAR1 agonist 5.
Screening Cc1cc2nc(C3CCCN(C(=O)NCc4ccccc4)C3)[nH]c2cc1C (centres undefined) returned CHO parental Ca -16, TAAR1 antagonist -2, TAAR1 agonist 3, GPR7 antag -1, OX1R antag-1 61* and OX1R antag-2 -18.
Screening Cn1c(-c2c(N)n(CCCc3ccccc3)c3nc4ccccc4nc23)nc2ccccc21 returned GPR7 antag -3.
For CC(=O)c1ccc(N(CC(=O)NC2CCCC2)C(=O)c2ccc(C)s2)cc1 the results were CHO parental Ca -4, TAAR1 antagonist 5, TAAR1 agonist 2, GPR7 antag 21*, OX1R antag-1 16 and OX1R antag-2 5.
